# Reference: article PMC11937985 (Journal of Clinical Pharmacology, 2024)
# Where two headings read alike, the source gives them in different places.
# Legend:
# [1] = 20‐ to 60‐mg dose range; cited from earlier work
# [2] = Safety and tolerability assessment in the phase 1 study; assay type: in vivo, human
# Outline: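 Healthy postmenopausal smokers and nonsmokers received oral test compound 30 mg on Day 1 after a 10-h fast. Oral fluvoxamine 50 mg was given on Day 3 evening, twice daily on Days 4–9, and on Day 10 morning. On Day 7 the test compound was co-dosed fasted. AEs were recorded from consent to end of study, in all subjects dosed at least once.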
# [3] = assay type: in vivo, human
# [4] = fezolinetant 45 mg, pooled 12-week data, cited from earlier work
# [5] = assay type: in vitro ADME, human; details: preliminary assay; rate of degradation could not be determined precisely
# [6] = fezolinetant + fluvoxamine vs fezolinetant alone
SMILES,dose dependence of Cmax and total exposure (AUC) [1],"subjects with TEAEs, overall ([2]; all treatment periods, 18 TEAEs, 18 subjects enrolled) [%]","safety and tolerability ([2]; single oral 30-mg dose of fezolinetant co-administered with fluvoxamine, healthy postmenopausal women)","Tmax ([3]; female, human, plasma, oral, 30 mg) [h]","tmax, Median [min–max] ([3]; fezolinetant 30 mg + fluvoxamine, nonsmoker n = 9)","tmax, Median [min–max] ([3]; fezolinetant 30 mg + fluvoxamine, smoker n = 9)","tmax, Median [min–max] ([3]; fezolinetant 30 mg alone, nonsmoker n = 9)","tmax, Median [min–max] ([3]; fezolinetant 30 mg alone, smoker n = 9)","increase in half-life on co-administration with fluvoxamine [3, 6] [fold]","increase in total exposure on co-administration with fluvoxamine [3, 6]",exposure decrease by smoking ([3]; smokers vs nonsmokers),LS mean difference in VMS frequency versus placebo ([4]; current smokers),LS mean difference in VMS frequency versus placebo ([4]; former/never smokers),metabolic stability [5],"dizziness (TEAE), subjects reporting ([2]; 18 subjects)","erythema (TEAE), subjects reporting ([2]; 18 subjects) [%]","orthostatic intolerance (TEAE), subjects reporting ([2]; 18 subjects)",subjects with TEAE considered drug related by the investigator ([2]; 18 subjects) [%]
Cc1nsc(-c2nnc3n2CCN(C(=O)c2ccc(F)cc2)[C@@H]3C)n1 [Fezolinetant],increased linearly,44.4,safe and well tolerated,1,1.50 [1.00‐4.00] h,1.50 [1.48‐4.00] h,1.00 [0.983‐2.00] h,1.00 [1.00‐1.50] h,~5.6,approximately 9 fold,about 50%,−3.48,−2.32,highly stable,,,,
COCCCC/C(=N\OCCN)c1ccc(C(F)(F)F)cc1 [fluvoxamine],,,,,,,,,,,,,,,one subject,11.1,one subject,5.6
